An excerpt weighted towards active compounds, which were near 3.7% of everything screened.
NPY1 pot ag: NPY-Y1 receptor potentiators or agonists, primary screen, cell-based | Neuropeptide Y receptor type 1 (Homo sapiens), P25929 | NPY-Y1 expressing cells, potentiator/agonist activation | activation, % at 3.6 µM | 220,000 tested, 0.37% active; in the data active means activation above about 33%, passing the limit was not always enough;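 further: cells stimulated with NPY at EC10 then isoproterenol at EC100; 0% = low agonist plus stimulus and 100% = saturating agonist plus stimulus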
NPY Y1 blocker: NPY-Y1 receptor antagonists, primary screen, cell-based. 200,000 tested, 1% active. Neuropeptide Y receptor type 1 (Homo sapiens), P25929. inhibition, % at 3.6 µM. AID 1040, 2008. HEK293-CNG Y1 cells, membrane potential fluorescence; NPY at EC95, then isoproterenol;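 active means inhibition above the campaign mean inhibition of all tested compounds plus 3 SD, cut at about 20% in these data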;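 further: 0% = DMSO wells given NPY plus isoproterenol and 100% = isoproterenol alone without NPY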
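Assay system: HEK293 cells with Y1 receptor plus CNG channel | Probe or stimulus: NPY (25 nM), isoproterenol (1 µM), Ro 20-1724 (25 µM) | Timing: Compound incubation 1 h at room temperature, readout 45 min post-stimulation | Measured by: Membrane-potential fluorescent dye readout | Benchmarks: High control isoproterenol alone, low control NPY with isoproterenol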
NPY-Y2 PAM-ag: NPY-Y2 potentiators or agonists, primary screen, cell-based; AID 1359, 2008; Neuropeptide Y receptor type 2 (Homo sapiens), P49146; activation, % at 3.6 µM; 220,000 tested, 0.45% active; cells expressing NPY-Y2, potentiator/agonist read-out; in the data active means activation above about 27%;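 further: cells stimulated with NPY near EC25 plus isoproterenol at EC100; 0% = vehicle plus submaximal agonist and 100% = vehicle plus saturating agonist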
Cl transport mod: KCC2 cotransporter modulators, thallium flux, primary screen, cell-based, HEK293 KCC2, FluoZin-2 fluorescence, MLSMR; Solute carrier family 12 member 5 (Homo sapiens), Q9H2X9; KCC2 cells, thallium flux FluoZin-2 fluorescence; B-score of Tl+ flux slope (higher = more flux/activation; lower = inhibition) at 10 µM; 190,000 tested, 2.2% active; AID 1456, 2008;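 active means thallium flux slope and its plate-corrected score both differing from the plate sample mean at a set confidence after two filtering rounds, in either direction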;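 further: slope of fluorescence scaled to starting intensity during 10 to 20 s after thallium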
NPY-Y2 antag: NPY-Y2 receptor antagonists, primary screen, cell-based; NPY-Y2 expressing cells, antagonist mode; inhibition, % at 2.7 µM; 140,000 tested, 0.99% active; AID 793, 2007;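 further: 0% = vehicle with agonist challenge and 100% = reference antagonist with challenge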
Furin inh: human furin inhibitors, primary screen, biochemical, fluorescence intensity; P09958; 220,000 tested, 0.061% active; inhibition, % at 20 µM or 30 µM; AID 463115, 2010; purified furin, fluorogenic substrate cleavage; in the data active means inhibition above about 25%
Target sequence (P09958 108-714 limits assumed): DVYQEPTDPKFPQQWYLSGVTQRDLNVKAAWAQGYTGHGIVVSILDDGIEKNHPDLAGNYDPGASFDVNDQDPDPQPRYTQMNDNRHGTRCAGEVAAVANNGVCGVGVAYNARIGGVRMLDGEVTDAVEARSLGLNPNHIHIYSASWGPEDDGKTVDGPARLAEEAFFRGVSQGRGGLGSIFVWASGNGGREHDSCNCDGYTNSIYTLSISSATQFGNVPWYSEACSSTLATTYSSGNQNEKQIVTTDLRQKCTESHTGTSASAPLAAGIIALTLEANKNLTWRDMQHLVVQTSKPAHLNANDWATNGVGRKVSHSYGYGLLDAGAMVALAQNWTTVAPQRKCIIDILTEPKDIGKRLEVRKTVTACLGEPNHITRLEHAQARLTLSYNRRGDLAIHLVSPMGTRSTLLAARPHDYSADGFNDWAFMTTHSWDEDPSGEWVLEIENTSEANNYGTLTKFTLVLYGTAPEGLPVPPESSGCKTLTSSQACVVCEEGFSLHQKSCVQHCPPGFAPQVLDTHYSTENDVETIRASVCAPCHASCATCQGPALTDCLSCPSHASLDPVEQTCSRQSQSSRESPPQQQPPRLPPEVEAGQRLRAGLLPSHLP
NPY1 antag conf: NPY-Y1 receptor antagonists, retest of hits, confirmation, HEK293-CNG cells, membrane potential fluorescence, triplicate. shares compounds with NPY Y1 blocker. cAMP; NPY challenge against isoproterenol-raised cAMP. inhibition, % at 3.6 µM. 1,200 tested, 21% active. AID 1254, 2008; in the data active means inhibition above about 20%;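 further: 0% = vehicle with agonist plus stimulus and 100% = stimulus alone without agonist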
NPY2 antag ctr: NPY-Y2 receptor antagonists, selectivity check, confirmation, counter-screen for NPY-Y1 antagonist project, HEK293-CNG cells, membrane potential fluorescence, triplicate; AID 1255, 2008; 1,200 tested, 28% active; antagonism; cells given NPY, then isoproterenol; inhibition, % at 3.6 µM; shares compounds with NPY Y1 blocker;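 further: 0% = DMSO with agonist challenge and 100% = reference antagonist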
Active calls of the source: *; . = no result given; ! = not active in a repeat. Unless noted, no stated cut-off is given here; in the data, active means inhibition above about 17%; inactive means the rest.

SMILES	NPY1 pot ag	NPY Y1 blocker	NPY-Y2 PAM-ag	Cl transport mod	NPY-Y2 antag	Furin inh	NPY1 antag conf	NPY2 antag ctr
Cc1c(Cl)cnc(NC(=O)COC(=O)Cc2coc3ccc4ccccc4c23)c1Cl	-33.2	23.4*	-13.9	-1.05	9.3	-18.0	6.6	6.0
COc1cccc(NC(=O)c2ccccc2-c2nc(-c3ccc(F)cc3)no2)c1	-57.1	21.9*	-20.4	-0.0843	7.8	-13.1	13.7	12.4
CCCn1c(SCC(=O)Nc2ccccc2N2CCCCC2)nc2c1c(=O)n(C)c(=O)n2C	-33.1	25.8*	-11.7	0.00642	11.0	-22.1	15.1	13.1
Cc1cc(C(F)F)nn1CC(=O)NCc1ccco1	15.6	6.1	4.1	1.7	-2.5	-23.4	.	.
O=C(CN1CCN(c2ncc(C(F)(F)F)cc2Cl)CC1)N1CCN(c2ncc(C(F)(F)F)cc2Cl)CC1	-19.2	7.2	3.7	0.814	3.0	-12.7	.	.
Cc1ccc(C2C3=C(CC(C)(C)CC3=O)NC3=C2C(=O)c2ccccc23)cc1 (configuration not stated)	-16.4	21.9*	-6.8	-0.574	6.7	-23.9	13.7	17.6*
C1=C(c2ccccc2)Nc2ccccc2N=C1c1ccccc1	-19.0	24.9*	-6.0	0.28	15.0	-7.9	18.3	10.2
CCOC(=O)C1(CCCc2ccccc2)CCN(C2CCSCC2)CC1	-10.2	51.5*	-10.4	-0.812	.	-24.4	29.1*	15.1
COc1ccc(-c2csc(CCN3N=C(C)CC3=O)n2)cc1	-13.3	-3.5	-13.0	-1.27	.	-13.4	.	.
COc1ccccc1NC(=S)N(Cc1ccccc1)Cc1cccs1	-3.4	26.6*	1.8	0.766	.	-24.5	8.6	9.8
CCN(Cc1ccccc1)C(=O)C1CCN(C/C(C)=C/c2ccccc2)CC1	-20.4	8.1	-10.3	0.201	3.0	-17.4	.	.
CCc1ccc(CNCc2ccc(OCC(O)CN(C)Cc3ccccc3)cc2)nc1 (configuration not stated)	-7.4	26.3*	-18.7	-1.04	.	-24.5	17.1	26.9*
CN1\C(=C/C=C/C=C/C=[N+](C)C)C(C)(C)c2ccccc21	3.5	150.8*	-8.3	.	.	3.7	194.6*	144.7*
CCCC12CN3CC(C)(CN(C1)C3c1cccs1)C2=O (configuration not stated)	16.6	.	-9.8	1.3	.	4.8	.	.
COc1ccccc1-c1cc(C(F)(F)F)nc(S(=O)(=O)CCCC(=O)N2CCCCC2C)n1 (configuration not stated)	-68.2	24.9*	-15.2	.	-0.5	-17.2	14.2	44.5*
C[C@H]1CC[C@H]2C(=O)N3[C@H](c4ccccc4Br)[C@@H](C)CC[C@H]3C(=O)N2[C@@H]1c1ccccc1Br	-3.8	27.7*	16.7	4.37*	12.4	-16.4	19.6	9.0
CCCn1nc(NS(C)(=O)=O)c2cc3cccc(C)c3nc21	-28.8	27.1*	-33.8	0.858	11.6	-3.8	15.4	14.6
Cc1ccccc1CSCCNC(=O)CSCc1ccc([N+](=O)[O-])cc1	-18.8	20.3*	-4.2	-2.83	6.0	-9.4	2.4	8.2
N#C/C(=C\c1ccc(-c2ccc([N+](=O)[O-])cc2)o1)C(=O)Nc1nc(-c2cccs2)cs1	4.7	.	-14.4	1.93	.	-6.0	.	.
COCCSc1ccccc1C(=O)N1CCCC(C)C1 (configuration not stated)	4.5	7.3	2.0	0.00646	.	-27.5	.	.
CN(c1cccc(NC(=O)c2ccc(N(C)S(=O)(=O)c3ccccc3)cc2)c1)S(C)(=O)=O	9.2	41.0*	-6.5	0.223	.	-13.0	1.1	0.5
Cc1ccc(-n2ncc(C(=O)N3CCc4ccccc4C3)c2NC(=O)c2ccco2)cc1C	-40.7	21.7*	-7.8	-0.807	10.3	-12.2	2.2	8.5
C=CCn1c(SCc2c(C)noc2C)nc2cc(C(=O)O)ccc2c1=O	15.5	3.0	-0.4	-0.575	5.5	-16.7	.	.
Cc1cccnc1NC(=S)NC(=O)c1cccs1	4.2	-3.3	10.1	.	1.7	-15.5	.	.
C=CCn1c(=S)sc2c(=O)[nH]cnc21	-8.6	.	-0.3	-1.24	.	-5.5	.	.
SMILES	NPY1 pot ag	NPY Y1 blocker	NPY-Y2 PAM-ag	Cl transport mod	NPY-Y2 antag	Furin inh	NPY1 antag conf	NPY2 antag ctr
CCOc1ccc(C(=S)N2CCN(C)CC2)cc1	-10.2	4.6	-6.3	1.03	.	-19.5	.	.
COC(=O)c1ccc(OCC2c3cc(OC)c(OC)cc3CCN2C(=O)c2ccco2)cc1 (configuration not stated)	-29.8	22.2*	-15.2	-0.495	14.4	-13.9	19.7	18.3*
S=C(NCCc1ccccc1)N1CCc2ccccc2C1	-10.6	3.8	9.7	-2.13	.	-4.6	.	.
CC(=O)NC(C)c1nc2ccccc2n1CC(=O)NC(C)CCc1ccccc1 (configuration not stated)	21.2	-4.4	-5.3	0.921	.	-22.5	.	.
Cn1c(-c2ccc(Br)o2)nc2ccccc21	-16.2	6.5	-6.8	-1.91	3.2	-10.3	.	.
O=C(O)c1ccc(Cl)c(S(=O)(=O)Nc2cccc(C(=O)Nc3cccc(C(F)(F)F)c3)c2)c1	2.1	-2.0	4.1	0.893	.	-17.8	.	.
O=C1/C(=C\c2ccc(O)c(O)c2)N=C2CCCCCN12	0.1	.	-9.2	0.782	.	-7.9	.	.
CCOC(=O)N1CCN(C(=O)c2ccc3c(=O)n(Cc4ccccc4OC)c(=S)[nH]c3c2)CC1	3.4	21.6*	-33.6	0.194	11.0	2.3	3.0	6.1
O=C(CSc1ccc(Cl)cc1)N1CCN(c2ncc(C(F)(F)F)cc2Cl)CC1	-3.9	23.8*	-23.0	.	9.5	-14.8	5.1	13.4
Cc1ccc(CSc2nc3ccccc3c(=O)n2Cc2ccco2)cc1	-35.6	27.8*	-6.0	1.01	11.0	-11.1	6.5	14.3
CCN(CC)CCCNc1nc2ccccc2[nH]1	-4.0	30.1*	-3.9	.	1.5	-30.8	0.9	0.3
O=C(O)c1ccc(N(c2ccccc2)c2ccccc2)cc1	-39.9	26.8*	-36.6	-0.865	13.6	-41.0	21.2*	15.9

Compound activity: PubChem, several laboratories
